Reference: ChEMBL document CHEMBL1141573, “Quinolone 3-carboxylic acid pharmacophore: design of second generation HIV-1 integrase inhibitors” (J Med Chem, 2008)
Values belong to the molecule of their own block, whether it stands above or below them. The source made the active and inactive calls. The calls are words filed in the database; no cut-off is given here.

Tests used:
[1] = molecular target: T1, Human immunodeficiency virus type 1 integrase (Human immunodeficiency virus 1, UniProt Q7ZJM1); assay: Inhibition of HIV1 integrase strand transfer activity
[2] = molecular target: T1, Human immunodeficiency virus type 1 integrase; assay: Inhibition of HIV1 integrase 3'-end processing activity
Summary of the method: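 Wild-type recombinant IN, 200 nM final, preincubated with inhibitor at 30 °C for 30 min in buffer with 7.5 mM MnCl2, 10% DMSO, 25 mM MOPS pH 7.2. Then 20 nM 5′-32P-labeled 21-mer U5 LTR duplex substrate added, incubated a further 1 h. 21-mer to 19-mer conversion gives % inhibition versus DNA-alone and no-drug controls. IC50 from log concentration versus % inhibition.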

[3] = molecular target: Human immunodeficiency virus type 1 integrase (Human immunodeficiency virus 1) (UniProt Q7ZJM1); assay: Inhibition of HIV1 integrase at 100 uM
Summary of the method: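 Wild-type recombinant IN (200 nM final) preincubated with compound 30 min at 30 °C in buffer with 7.5 mM MnCl2, 10% DMSO, MOPS pH 7.2. Then 20 nM 5′-32P-labeled 21-mer U5 LTR duplex added for 1 h. Reactions quenched with formamide loading dye. Conversion to 19-mer (3′-processing) and strand transfer products gives % inhibition versus DNA alone and DNA plus IN.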

[4] = system: Human immunodeficiency virus 1; assay: Antiviral activity against HIV1 in MT4 cells assessed as inhibition of viral-induced cytopathic effect by MTT method; assay type: functional, organism-based; settings: Human immunodeficiency virus 1, MT4
Summary of the method: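 MT-4 cells (RPMI 1640 with 10% heat-inactivated FCS, 2 mM L-glutamine, 37 °C, 5% CO2) infected with 100–300 CCID50 of HIV-1(IIIB) in presence of 5-fold serial compound dilutions. Viral CPE read by MTT reduction to formazan measured spectrophotometrically. IC50 = concentration giving 50% protection against CPE.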

[5] = Cytotoxicity against human MT4 cells; assay type: cell-based
Summary of the method: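 Viability of mock-infected MT-4 cells after 5 days of incubation, measured by MTT reduction to formazan read spectrophotometrically; CC50 derived.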

T1 sequence (Q7ZJM1 whole entry): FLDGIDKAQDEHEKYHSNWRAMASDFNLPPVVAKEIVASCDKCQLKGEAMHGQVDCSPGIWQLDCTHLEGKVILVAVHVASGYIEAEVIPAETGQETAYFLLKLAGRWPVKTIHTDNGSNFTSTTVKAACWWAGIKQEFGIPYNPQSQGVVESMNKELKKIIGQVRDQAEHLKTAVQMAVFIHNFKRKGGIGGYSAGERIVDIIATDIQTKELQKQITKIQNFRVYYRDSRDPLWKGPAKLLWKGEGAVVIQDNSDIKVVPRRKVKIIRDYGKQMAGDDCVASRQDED
Sequence of Human immunodeficiency virus type 1 integrase (Human immunodeficiency virus 1) (Q7ZJM1 as listed by the source): as the sequence (Q7ZJM1 whole entry) above

IC50 [1]: 5 µM | IC50 [2]: 18 µM
SMILES: O=C(O)CSc1nnc(-c2ccco2)c(-c2ccco2)n1

Activity [3]: inactive
SMILES: COc1cc(CNc2nn[nH]n2)ccc1OCc1cccc(C)c1

IC50 [1]: 23 µM | IC50 [2]: 48 µM
SMILES: Cc1ccc2nc(-c3ccc(NC(=O)/C=C/C(=O)O)cc3)sc2c1

Activity [3]: inactive
SMILES: Cc1ccc2[nH]c(CNC(=O)CCC(=O)O)cc2c1

Activity [3]: inactive
SMILES: Cc1ccc(C)c(NC(=O)CSc2ncccc2C(=O)O)c1

IC50 [1]: 43 µM | IC50 [2]: 82 µM
SMILES: COc1cccc(NC(=O)c2sc3[nH]c(=O)c(C(=O)O)cc3c2N)c1

SMILES: O=C(O)c1c[nH]c2ccc(Cc3cccc(Cl)c3F)cc2c1=O
EC50 [4]: 0.805 µM

Activity [3]: inactive
SMILES: COc1cc(CNc2nn[nH]n2)ccc1OCc1c(F)cccc1Cl

IC50 [1]: 66 µM | IC50 [2]: 92 µM
SMILES: O=C(O)CN1C(=O)/C(=C2\SC(=S)N(C(Cc3ccccc3)C(=O)O)C2=O)c2ccccc21 (stereo unspecified)

Activity [3]: inactive
SMILES: Cc1cc(-c2cccnc2)c(C#N)c(SCC(=O)O)n1

Activity [3]: inactive
SMILES: O=C(Nc1ccccn1)c1ccc(NC(=O)C2CC=CCC2C(=O)O)cc1 (stereo unspecified)

Activity [3]: inactive
SMILES: CCOc1cc(C2NC(C(=O)O)CS2)ccc1OCc1cccc(C)c1 (stereo unspecified)

IC50 [1]: > 100 µM | IC50 [2]: > 100 µM
SMILES: O=C(O)CSc1nc(-c2ccccc2)cc(C(F)(F)F)n1

IC50 [1]: 34 µM | IC50 [2]: > 100 µM
SMILES: O=C(O)C1CCCCC1C(=O)Nc1ccc(Oc2cccc3ccccc23)cc1 (stereo unspecified)
CC50 [5]: 3.5 µM

Activity [3]: inactive
SMILES: CCn1nc(NC(=O)CCC(=O)O)c2cc3cc(C)ccc3nc21

IC50 [1]: 5 µM | IC50 [2]: 14 µM
SMILES: COc1ccc(/C=C2\C(=O)N(c3nnn[nH]3)N=C2C)cc1OCc1ccccc1Cl

Activity [3]: inactive
SMILES: COc1cc(C2NC(C(=O)O)CS2)ccc1OCc1c(Cl)cccc1Cl (stereo unspecified)

Activity [3]: inactive
SMILES: COc1ccc(-c2ccc(-c3nnn(C(C)C(=O)O)n3)cc2)cc1 (stereo unspecified)

Activity [3]: inactive
SMILES: COc1cc(CNc2nn[nH]n2)ccc1OCc1cccc(Cl)c1

Activity [3]: inactive
SMILES: O=C(O)C1CC(=O)N(c2ccc(OCc3ccccc3Cl)cc2)C1 (stereo unspecified)

Activity [3]: inactive
SMILES: O=C(O)C1CC=CCC1C(=O)Nc1ccc(Cc2ccncc2)cc1 (stereo unspecified)

IC50 [1]: 65 µM | IC50 [2]: 61 µM
SMILES: CCOc1cc(N(CC)CC)ccc1/C=C1\C(=O)N(c2nnn[nH]2)N=C1C

SMILES: COc1cc2c(cc1Cc1cccc(Cl)c1F)c(=O)c(C(=O)O)cn2CCO
EC50 [4]: 0.017 µM

Activity [3]: inactive
SMILES: Cc1nn(-c2ccccc2)c2sc(-c3nnc(SCC(=O)O)o3)cc12

Activity [3]: inactive
SMILES: O=C(O)CSc1nnc(COc2cccc3ccccc23)o1

Activity [3]: inactive
SMILES: O=C(CSc1ncccc1C(=O)O)Nc1cccc2ccccc12

IC50 [1]: 46 µM | IC50 [2]: > 100 µM
SMILES: O=C(O)C(O)C(O)c1nc2cc3ccccc3cc2[nH]1 (stereo unspecified)

SMILES: CC(C)[C@H](CO)n1cc(C(=O)O)c(=O)c2cc(Cc3cccc(Cl)c3F)ccc21
EC50 [4]: 0.007 µM

IC50 [1]: 5 µM | IC50 [2]: 14 µM
SMILES: Nc1c(C(=O)Nc2ccc(Cl)c(Cl)c2)sc2[nH]c(=O)c(C(=O)O)cc12

IC50 [1]: 4 µM | IC50 [2]: 7 µM
SMILES: CCOc1cc(/C=C2\C(=O)N(c3nnn[nH]3)N=C2C)cc(Cl)c1OCC

IC50 [1]: 59 µM | IC50 [2]: 75 µM
SMILES: CCOc1cc(/C=C2\C(=O)N(c3nnn[nH]3)N=C2C)ccc1OC

Activity [3]: inactive
SMILES: Cc1nc2ccccc2n1CC(O)COc1cccc(C(=O)O)c1 (stereo unspecified)

Activity [3]: inactive
SMILES: CCOc1cc(CNc2nn[nH]n2)ccc1OCc1ccc(C)cc1

IC50 [1]: 4 µM | IC50 [2]: 5 µM
SMILES: COc1cc(/C=C2\C(=O)N(c3nnn[nH]3)N=C2C)cc(Cl)c1OC

IC50 [1]: > 100 µM | IC50 [2]: > 100 µM
SMILES: O=C(O)CSc1nc(Nc2ccccc2)nc(N2CCOCC2)n1

IC50 [1]: 60 µM | IC50 [2]: 98 µM
SMILES: N#Cc1c(-c2ccc(Cl)cc2)cc(-c2ccccc2)nc1SCC(=O)O

Activity [3]: inactive
SMILES: COc1ccc(-c2nnc(SCC(=O)N/N=C/c3ccccc3C(=O)O)n2-c2ccccc2)cc1OC

Activity [3]: inactive
SMILES: COc1cc(CNc2nn[nH]n2)ccc1OCc1ccc(C)cc1

Activity [3]: inactive
SMILES: O=C(O)CSCC(=O)Nc1nc(-c2ccccc2)cs1

Activity [3]: inactive
SMILES: O=C(O)COc1ccc2c(-c3ccccc3)cc(=O)oc2c1

Activity [3]: inactive
SMILES: COc1cc(CNc2nn[nH]n2)ccc1OCc1c(Cl)cccc1Cl

Activity [3]: inactive
SMILES: Cc1ccc(OCc2nnc(SC(C)C(=O)O)n2-c2ccccc2)cc1 (stereo unspecified)

SMILES: COc1cc2c(cc1Cc1cccc(Cl)c1F)c(=O)c(C(=O)O)cn2[C@@H](CO)C(C)C
EC50 [4]: 0.0009 µM

Activity [3]: inactive
SMILES: COc1ccc2[nH]c(SCC(=O)Nc3cc(C(=O)O)ccc3C)nc2c1

Activity [3]: inactive
SMILES: O=C(O)c1ccccc1SCCSc1ccccc1C(=O)O

Activity [3]: inactive
SMILES: O=C(O)CSc1nnc2n(Cc3ccc(F)cc3)c3ccccc3n12

Activity [3]: inactive
SMILES: O=C(O)CCCC(=O)Nc1nc(-c2cccc3ccccc23)cs1

Activity [3]: inactive
SMILES: Cc1ccc2nc(NC(=O)CCC(=O)O)sc2c1

Activity [3]: inactive
SMILES: O=C(O)C1CC(=O)N(c2ccc(OCc3c(F)cccc3Cl)cc2)C1 (stereo unspecified)

Activity [3]: inactive
SMILES: Cc1ccc2nc(NC(=O)CSCC(=O)O)sc2c1

Activity [3]: inactive
SMILES: COc1cc(NC(=O)c2ccc3c(c2)C(=O)N(c2ccccc2OC)C3=O)c(C(=O)O)cc1OC

Activity [3]: inactive
SMILES: CCn1c(CNC(=O)CCC(=O)O)cc2ccccc21

Activity [3]: inactive
SMILES: CCN(C(=O)CCC(=O)O)c1nc(CC(=O)Nc2ccc(Cl)cc2)cs1

Activity [3]: inactive
SMILES: O=C(Nc1ccccc1C(=O)O)c1ccc(CN2CCc3ccccc3C2)cc1

Activity [3]: inactive
SMILES: O=C(O)c1cccc(OCC(O)Cn2cnc3ccccc32)c1 (stereo unspecified)

IC50 [1]: 17 µM | IC50 [2]: 63 µM
SMILES: Cc1ccc(C(=O)O)cc1NC(=O)CSc1nc2ccccc2s1

Activity [3]: inactive
SMILES: Cc1cc(OCn2ccc(C(=O)O)n2)ccc1Cl

IC50 [1]: > 100 µM | IC50 [2]: > 100 µM
SMILES: O=C(O)CSc1nc(-c2cccs2)cc(C(F)(F)F)n1

Activity [3]: inactive
SMILES: O=C(O)CSc1ccc(-c2nc3ccccc3[nH]2)cn1

Activity [3]: inactive
SMILES: CCOc1cc(CNc2nn[nH]n2)ccc1OCc1ccccc1

Activity [3]: inactive
SMILES: O=C(CSc1nnc(-c2ccc(Cl)cc2)n1-c1ccccc1)N/N=C/c1ccccc1C(=O)O

Activity [3]: inactive
SMILES: COc1ccc(/C=N/Nc2nc(C(=O)O)cs2)cc1

Activity [3]: inactive
SMILES: COc1cc(CNc2nn[nH]n2)ccc1OCc1ccc(F)cc1

Activity [3]: inactive
SMILES: COc1cc(CNc2nn[nH]n2)ccc1OCc1ccc(Cl)cc1

SMILES: O=C(O)c1cn(CCO)c2ccc(Cc3cccc(Cl)c3F)cc2c1=O
EC50 [4]: 0.076 µM

Activity [3]: inactive
SMILES: CCCn1nc(NC(=O)CCC(=O)O)c2cc3cc(C)ccc3nc21

IC50 [1]: 18 µM | IC50 [2]: 42 µM
SMILES: O=C(O)c1ccccc1NC(=O)c1ccccc1S(=O)(=O)Nc1ccc(Oc2ccccc2)cc1

IC50 [1]: 13 µM | IC50 [2]: 11 µM
SMILES: CC1=NN(c2nnn[nH]2)C(=O)/C1=C\c1cc(Cl)c(O)c(Cl)c1

IC50 [1]: 52 µM | IC50 [2]: > 100 µM
SMILES: CCOc1cc(CNc2nn[nH]n2)cc(Cl)c1OCc1ccc(Cl)cc1

Activity [3]: inactive
SMILES: CCn1nc(NC(=O)CCCC(=O)O)c2cc3cc(C)ccc3nc21
